Test results taken from ChEMBL document CHEMBL1137087, “Discovery of novel 2,8-diazaspiro[4.5]decanes as orally active glycoprotein IIb-IIIa antagonists” (J Med Chem, 2004).
Where “and” joins values, the source holds several entries; their conditions need not be identical. Identical values can stand only once.

What was measured:
[1] = target: Integrin alpha-IIb/beta-3 (Homo sapiens, UniProt P05106+P08514); test: Tested for inhibition of the binding of fibrinogen to purified human GPIIb-IIIa in a 96-well format (ELISA assay); format: protein-complex assay
Procedure, shortened: (§1)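 Purified GPIIb-IIIa or vitronectin receptor, 0.5 μg/well, coated overnight at 4 °C, BSA-blocked. Compound plus 10 nM biotinylated ligand added in triplicate, 2 h at room temperature, pH 7.4 Tris with CaCl2 and BSA.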

[2] = (§2) Area under curve was determined after oral administration in rats; format: ADME, organism-based; parameters: concentration or dose not given beside the values; details: rat, in vivo
Procedure, shortened: (§3)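 Sprague Dawley rats instrumented 2 days before, conscious; prodrug in water given orally and free acid in 50% PEG-300 intravenously, 1 mg/kg each, six rats per group. Serial blood sampling on EDTA or citrate; plasma deproteinized with acetonitrile plus internal standard, filtered. AUC, Cmax and t1/2β from mean concentration–time curves; F = oral AUC / iv AUC.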

[3] = Clearance of the drug was measured in cynomolgus; format: ADME; details: cercopithecidae, in vivo; read-out: CI
Procedure, shortened: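 Fasted, chair-restrained cynomolgus monkeys. Active acid given as a 15 min iv infusion in 50% PEG-300 diluted with plasmalyte; prodrug given a week later in water by nasogastric tube to the same animals. EDTA plasma sampled over 0–48 h and assayed by LC/MS/MS. t1/2β taken from the terminal log-linear phase; Vz = dose/(AUCINF·λz); F corrected for molecular weight and dose.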

Canis familiaris = species: Canis familiaris; test: Clearance of the drug was measured in the plasma of dog; format: ADME, organism-based, Canis lupus familiaris; details: in vivo
Procedure, shortened: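 Fasted male beagle dogs (n = 4): prodrug at 1 mg/kg orally, active drug intravenously. Plasma drug measured by LC/MS/MS. t1/2β from the linear portion of the log concentration–time curve; Vz = dose/(AUCINF·λz); F corrected for molecular weight and dose differences.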

Integrin alpha-V/beta-3 = Integrin alpha-V/beta-3 (Homo sapiens, UniProt P05106+P06756); test: Inhibition of vitronectin binding to Vitronectin receptor (alpha V beta 3); format: protein-complex assay
Procedure, shortened: as §1, with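 “BSA. Detected by anti-biotin alkaline phosphatase conjugate, read at 405 nm; BSA-well binding subtracted; IC50 from three experiments.” for “BSA.”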

Rattus norvegicus = species: Rattus norvegicus; test: Bioavailability in rat; format: ADME, organism-based; details: in vivo; procedure, shortened: as §3
[4] = Inhibition of Human umbilical vein endothelial cells (HUVEC) adhesion to Vitronectin; format: cell-based
[5] = Inhibition of Human umbilical vein endothelial cells (HUVEC) adhesion to fibronectin; format: cell-based
[6] = Inhibition of Human umbilical vein endothelial cells (HUVEC) adhesion to vitronectin; format: cell-based
Mus musculus [7] = test: Compound was tested for bleeding time in mice at a dose of 50 mg/kg vs DMSO (vehicle); format: functional
Procedure, shortened: (§4)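 Anesthetized female C57/bl mice given an iv tail-vein bolus in 10% DMSO in water (~150 μL); vehicle controls received DMSO. Tail transected 2 mm from the tip and immersed in 37 °C normal saline. Bleeding time recorded to cessation of flow by visual inspection, up to 900 s.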

Mus musculus [8] = test: Compound was tested for bleeding time in mice at a dose of 40 mg/kg vs DMSO (vehicle); format: functional; procedure, shortened: as §4
Mus musculus [9] = test: Compound was tested for bleeding time in mice at a dose of 10 mg/kg vs DMSO (vehicle); format: functional; procedure, shortened: as §4
Mus musculus [10] = test: Compound was tested for bleeding time in mice at a dose of 100 mg/kg vs DMSO (vehicle); format: functional; procedure, shortened: as §4
[11] = as §2; format: ADME, organism-based; details: rat, in vivo; procedure, shortened: as §3

Chain of Integrin alpha-V/beta-3 (P05106 27-788 limits assumed): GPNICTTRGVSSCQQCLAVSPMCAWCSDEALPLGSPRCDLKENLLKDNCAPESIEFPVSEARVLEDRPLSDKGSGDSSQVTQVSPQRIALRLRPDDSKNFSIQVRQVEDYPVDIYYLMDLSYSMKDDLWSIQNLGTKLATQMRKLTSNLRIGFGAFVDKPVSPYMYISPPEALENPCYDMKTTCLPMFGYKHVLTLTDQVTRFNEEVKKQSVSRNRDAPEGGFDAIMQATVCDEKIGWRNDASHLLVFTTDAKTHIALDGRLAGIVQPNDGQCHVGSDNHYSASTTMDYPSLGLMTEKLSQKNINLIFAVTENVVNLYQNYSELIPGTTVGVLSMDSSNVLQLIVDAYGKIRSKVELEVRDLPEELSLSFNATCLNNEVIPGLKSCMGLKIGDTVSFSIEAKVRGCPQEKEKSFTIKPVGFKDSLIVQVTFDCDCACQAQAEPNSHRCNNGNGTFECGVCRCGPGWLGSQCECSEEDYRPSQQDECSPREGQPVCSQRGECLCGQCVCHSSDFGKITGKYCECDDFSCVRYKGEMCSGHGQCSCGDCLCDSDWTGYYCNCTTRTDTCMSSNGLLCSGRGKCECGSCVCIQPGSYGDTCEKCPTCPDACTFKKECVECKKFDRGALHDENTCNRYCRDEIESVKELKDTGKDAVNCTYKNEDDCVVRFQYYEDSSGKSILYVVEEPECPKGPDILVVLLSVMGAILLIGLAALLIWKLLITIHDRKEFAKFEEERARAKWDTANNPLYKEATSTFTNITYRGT
Chain of Integrin alpha-V/beta-3 (P06756 31-889 limits assumed): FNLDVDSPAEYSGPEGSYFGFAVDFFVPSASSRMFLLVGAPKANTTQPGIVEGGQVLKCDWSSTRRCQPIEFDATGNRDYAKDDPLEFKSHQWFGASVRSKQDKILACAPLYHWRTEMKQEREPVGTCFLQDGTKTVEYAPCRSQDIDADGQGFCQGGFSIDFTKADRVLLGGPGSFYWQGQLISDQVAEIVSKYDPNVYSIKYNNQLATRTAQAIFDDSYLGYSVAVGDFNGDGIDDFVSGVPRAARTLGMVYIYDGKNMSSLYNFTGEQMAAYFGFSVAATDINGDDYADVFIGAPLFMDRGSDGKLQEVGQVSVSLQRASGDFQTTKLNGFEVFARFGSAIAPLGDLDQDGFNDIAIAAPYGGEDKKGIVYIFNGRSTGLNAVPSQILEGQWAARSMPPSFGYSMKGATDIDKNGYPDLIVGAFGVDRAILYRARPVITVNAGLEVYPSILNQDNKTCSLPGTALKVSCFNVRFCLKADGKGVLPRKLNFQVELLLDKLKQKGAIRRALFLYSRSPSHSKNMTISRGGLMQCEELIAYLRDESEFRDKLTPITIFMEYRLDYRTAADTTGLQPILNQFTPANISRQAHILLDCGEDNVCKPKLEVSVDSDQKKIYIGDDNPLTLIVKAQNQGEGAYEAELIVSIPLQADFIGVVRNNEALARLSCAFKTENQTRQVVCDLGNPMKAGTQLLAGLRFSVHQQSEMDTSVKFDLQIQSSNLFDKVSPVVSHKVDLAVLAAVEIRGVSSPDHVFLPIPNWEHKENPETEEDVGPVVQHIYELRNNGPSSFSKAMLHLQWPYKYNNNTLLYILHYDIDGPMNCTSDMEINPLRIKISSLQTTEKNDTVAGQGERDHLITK
Chain of Integrin alpha-V/beta-3 (P06756 891-1048 limits assumed): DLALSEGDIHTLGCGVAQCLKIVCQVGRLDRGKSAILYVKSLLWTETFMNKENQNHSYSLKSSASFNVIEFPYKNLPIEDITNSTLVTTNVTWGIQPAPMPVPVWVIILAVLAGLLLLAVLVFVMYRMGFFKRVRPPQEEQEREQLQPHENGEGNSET
Chain of Integrin alpha-IIb/beta-3 (P05106 27-788 limits assumed): as the sequence (P05106 27-788 limits assumed) above
Chain of Integrin alpha-IIb/beta-3 (P08514 32-887 limits assumed): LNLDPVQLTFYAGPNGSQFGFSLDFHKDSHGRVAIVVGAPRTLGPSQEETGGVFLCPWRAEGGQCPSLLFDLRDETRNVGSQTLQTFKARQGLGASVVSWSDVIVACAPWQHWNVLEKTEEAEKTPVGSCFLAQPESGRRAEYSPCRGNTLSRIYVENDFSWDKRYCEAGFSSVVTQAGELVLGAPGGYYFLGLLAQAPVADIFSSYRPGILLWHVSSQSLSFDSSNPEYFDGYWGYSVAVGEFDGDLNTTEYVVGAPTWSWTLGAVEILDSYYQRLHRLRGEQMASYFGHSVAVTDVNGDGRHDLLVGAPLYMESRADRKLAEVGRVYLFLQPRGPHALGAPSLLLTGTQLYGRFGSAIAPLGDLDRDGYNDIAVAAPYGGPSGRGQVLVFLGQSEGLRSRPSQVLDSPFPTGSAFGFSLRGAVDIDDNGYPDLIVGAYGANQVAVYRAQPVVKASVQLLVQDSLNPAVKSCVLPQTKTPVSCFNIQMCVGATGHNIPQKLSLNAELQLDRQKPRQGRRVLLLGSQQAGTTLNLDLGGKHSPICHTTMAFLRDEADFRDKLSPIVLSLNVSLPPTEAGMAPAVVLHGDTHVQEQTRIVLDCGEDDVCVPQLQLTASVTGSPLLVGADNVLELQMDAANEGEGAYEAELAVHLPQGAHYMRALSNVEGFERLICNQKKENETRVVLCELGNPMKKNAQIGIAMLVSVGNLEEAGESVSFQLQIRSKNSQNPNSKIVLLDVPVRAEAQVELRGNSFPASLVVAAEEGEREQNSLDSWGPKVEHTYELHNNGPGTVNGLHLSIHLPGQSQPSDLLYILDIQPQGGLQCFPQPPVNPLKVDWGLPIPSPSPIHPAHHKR
Chain of Integrin alpha-IIb/beta-3 (P08514 891-1039 limits assumed): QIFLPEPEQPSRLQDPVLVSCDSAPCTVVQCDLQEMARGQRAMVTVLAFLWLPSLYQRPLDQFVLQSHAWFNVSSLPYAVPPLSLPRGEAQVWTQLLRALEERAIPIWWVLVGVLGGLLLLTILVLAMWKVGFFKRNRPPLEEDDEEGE

Row | SMILES | IC50 [1] | further results
1 | N=C(N)c1ccc(N2C(=O)NC3(CCN(C(=O)NCCC(=O)O)CC3)C2=O)cc1 | 329 nM | 
2 | CCOC(=O)CC(CC(=O)N1CCC2(CC1)CCN(c1ccc(C(=N)NO)cc1)C2=O)c1ccccc1 (centres undefined) |  | AUC [2]: 7.9 ng·h/mL
3 | CCOC(=O)COCC(=O)N1CCC2(CC1)CCN(c1ccc(C(=N)NO)cc1)C2=O |  | clearance [3]: 2.7 mL/min/kg; AUC [2]: 651 ng·h/mL; CI (Canis familiaris): 3.28 mL/min/kg
4 | CCCCOC(=O)N[C@@H](CCC(=O)N1CCC2(CC1)CCN(c1ccc(C(=N)NO)cc1)C2=O)C(=O)OCC |  | AUC [2]: 184 ng·h/mL
5 | N=C(N)c1ccc(N2CC3(CCN(C(=O)CCCC(=O)O)CC3)NC2=O)cc1 | 751 nM | 
6 | CCCCOC(=O)N[C@@H](CCC(=O)N1CCC2(CC1)C(=O)N(c1ccc(C(=N)NO)cc1)C(=O)N2C)C(=O)OCC |  | F (Rattus norvegicus): Not detected
7 | N=C(N)c1ccc(N2CCC3(CCN(CCCCC(=O)O)CC3)C2=O)cc1 | 7800 nM | 
8 | N=C(N)c1ccc(N2CC3(CCN(C(=O)CCCC(=O)O)CC3)CC2=O)cc1 | 650 nM | 
9 | N=C(N)c1ccc(N2C(=O)CC3(CCN(C(=O)NCCC(=O)O)CC3)C2=O)cc1 | 410 nM | 
10 | CN1C(=O)N(c2ccc(C(=N)N)cc2)C(=O)C12CCN(C(=O)CCCC(=O)O)CC2 | 100 nM | 
11 | CN1C(=O)N(c2ccc(C(=N)N)cc2)CC12CCN(C(=O)CCCC(=O)O)CC2 | 1020 nM | 
12 | CCOC(=O)CCCC(=O)N1CCC2(CC1)CCN(c1ccc(C(=N)NO)cc1)C2=O |  | clearance [3]: 6.51 mL/min/kg; AUC [2]: 501 ng·h/mL; CI (Canis familiaris): 6.44 mL/min/kg
13 | NC(=NN1CCOCC1)c1ccc(N2CCC3(CCN(C(=O)CCCC(=O)O)CC3)C2=O)cc1 | 4180 nM | 
14 | N=C(N)c1ccc(N2CC3(CCN(C(=O)CCC(=O)O)CC3)CC2=O)cc1 | 10500 nM | 
15 | N=C(N)c1ccc(N2C(=O)CC3(CCN(C(=O)CCCC(=O)O)CC3)C2=O)cc1 | 430 nM | 
16 | N=C(N)c1ccc(N2CC3(CCN(C(=O)CCCCC(=O)O)CC3)CC2=O)cc1 | 7300 nM | 
17 | CCOC(=O)CCNC(=O)N1CCC2(CC1)CC(=O)N(c1ccc(C(=N)NO)cc1)C2 |  | AUC [2]: 95.6 ng·h/mL
18 | CCNC(=N)c1ccc(N2CCC3(CCN(C(=O)CCCC(=O)O)CC3)C2=O)cc1 | 841 nM | 
19 | N=C(N)c1ccc(N2CCC3(CCN(C(=O)CC(=O)O)CC3)C2=O)cc1 | 15800 nM | 
20 | N=C(N)c1ccc(N2CCC3(CCN(C(=O)CCC(=O)O)CC3)C2=O)cc1 | 5600 nM | 
21 | N=C(N)c1ccc(N2CC3(CCN(C(=O)NCCC(=O)O)CC3)CC2=O)cc1 | 350 nM | 
22 | CN1C(=O)N(c2ccc(C(=N)N)cc2)CC12CCN(C(=O)NCCC(=O)O)CC2 | 400 nM | 
23 | CC(C)(COC(=O)N1CCC2(CC1)CC(=O)N(c1ccc(C(=N)N)cc1)C2)C(=O)O | 15000 nM | 
24 | N=C(N)c1ccc(N2CC3(CCN(C(=O)CC(=O)O)CC3)CC2=O)cc1 | 25000 nM | 
25 | CCOC(=O)CCNC(=O)N1CCC2(CC1)CCN(c1ccc(C(=N)NO)cc1)C2=O |  | AUC [11]: 565 ng·h/mL; clearance [3]: 5.12 mL/min/kg; CI (Canis familiaris): 8.43 mL/min/kg
26 | CCOC(=O)CCNC(=O)N1CCC2(CC1)C(=O)N(c1ccc(C(=N)NO)cc1)C(=O)N2C |  | AUC [2]: 60 ng·h/mL
27 | N=C(N)c1ccc(N2CCC3(CCN(C(=O)NCCC(=O)O)CC3)C2=O)cc1 | 4 nM and 3.9 nM | IC50 (Integrin alpha-V/beta-3): > 50000 nM
28 | CCOC(=O)CCNC(=O)N1CCC2(CC1)CN(c1ccc(C(=N)NO)cc1)C(=O)N2C |  | AUC [2]: 24 ng·h/mL

Further molecules by falling IC50 [1], results first:

Row | IC50 [1] | SMILES | further results
29 | 90 nM | N=C(N)c1ccc(N2CCC3(CCN(C(=O)CC(CC(=O)O)c4ccccc4)CC3)C2=O)cc1 (centres undefined) | 
30 | 50 nM | CN1C(=O)N(c2ccc(C(=N)N)cc2)C(=O)C12CCN(C(=O)NC(CC(=O)O)c1ccccc1)CC2 (centres undefined) | 
31 | 32 nM | CN1C(=O)N(c2ccc(C(=N)N)cc2)C(=O)C12CCN(C(=O)CC(CC(=O)O)c1ccccc1)CC2 (centres undefined) | 
32 | 30 nM | CCCCOC(=O)N[C@@H](CCC(=O)N1CCC2(CC1)CC(=O)N(c1ccc(C(=N)N)cc1)C2=O)C(=O)O | 
33 | 21 nM | N=C(N)c1ccc(N2C(=O)NC3(CCN(C(=O)CCCC(=O)O)CC3)C2=O)cc1 | 
34 | 20 nM | CN1C(=O)N(c2ccc(C(=N)N)cc2)CC12CCN(C(=O)CC(CC(=O)O)c1ccccc1)CC2 (centres undefined) | 
35 | 17 nM | N=C(N)c1ccc(N2CCC3(CCN(C(=O)COCC(=O)O)CC3)C2=O)cc1 | IC50 (Integrin alpha-V/beta-3): > 50000 nM
36 | 16 nM | Cc1noc(C)c1S(=O)(=O)N[C@@H](CCC(=O)N1CCC2(CC1)C(=O)N(c1ccc(C(=N)N)cc1)C(=O)N2C)C(=O)O | 
37 | 5 nM | C[C@H](CC(=O)O)NC(=O)N1CCC2(CC1)CCN(c1ccc(C(=N)N)cc1)C2=O | 
38 | 5 nM | Cc1noc(C)c1S(=O)(=O)N[C@@H](CCC(=O)N1CCC2(CC1)CCN(c1ccc(C(=N)N)cc1)C2=O)C(=O)O | Bleeding time (Mus musculus [7]): 562.5 s; Bleeding time (Mus musculus [8]): 196.5 s; Bleeding time (Mus musculus [9]): 96.7 s; Bleeding time (Mus musculus [10]): 890.6 s
39 | 5 nM | CCCCOC(=O)N[C@@H](CCC(=O)N1CCC2(CC1)CCN(c1ccc(C(=N)N)cc1)C2=O)C(=O)O | 
40 | 5 nM | C[C@H](CC(=O)O)CC(=O)N1CCC2(CC1)CCN(c1ccc(C(=N)N)cc1)C2=O | 
41 | 4 nM | CC(CC(=O)O)NC(=O)N1CCC2(CC1)CCN(c1ccc(C(=N)N)cc1)C2=O (centres undefined) | 
42 | 4 nM | C[C@@H](CC(=O)O)CC(=O)N1CCC2(CC1)CCN(c1ccc(C(=N)N)cc1)C2=O | 
43 | 4 nM | N=C(N)c1ccc(N2CCC3(CCN(C(=O)CCCC(=O)O)CC3)C2=O)cc1 | IC50 (Integrin alpha-V/beta-3): > 50000 nM; IC50 [4]: > 50000 nM; IC50 [5]: > 50000 nM
44 | 2.38 nM | CCOC(=O)CCNC(=O)N[C@H]1CCN(c2ccc(C(=N)N)cc2)C1=O [ORBOFIBAN] | 
45 | 2 nM | Cc1ccc(S(=O)(=O)N[C@@H](CNC(=O)N2CCC3(CC2)C(=O)N(c2ccc(C(=N)N)cc2)C(=O)N3C)C(=O)O)cc1 | 
46 | 1.14 nM | CCOC(=O)COC1CCN(C(=O)[C@H](C)NC(=O)c2ccc(/C(N)=N/O)cc2)CC1 [SIBRAFIBAN] | IC50 [6]: > 50000 nM; IC50 (Integrin alpha-V/beta-3): > 50000 nM; IC50 [5]: > 50000 nM
